# Results: ChEMBL document CHEMBL1275447 (Antimicrob Agents Chemother, 2008)
# Calls of active or inactive are those of the source. The rule behind the calls is not given here.
# Tests used:
# Pseudomonas aeruginosa [1] = assay: Antibacterial activity against Pseudomonas aeruginosa isolate 1005 by microdilution method; format: functional
# Summary of the method: (§1)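 CLSI broth microdilution in cation-adjusted Mueller-Hinton broth (20–25 mg/liter Ca, 10–12.5 mg/liter Mg). Standard inoculum 10⁵ CFU/ml, incubated in ambient air. Clinical hospital isolates.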
# [2] = Half-life in Pseudomonas aeruginosa ATCC 27853 infected neutropenic ICR mouse at 150 mg/kg, sc administered as single dose 2 hrs postinfection; format: ADME, organism-based; design: dose 150 mg/kg, route subcutaneous; settings: in vivo
# Summary of the method: (§2)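 Neutropenic mice (cyclophosphamide ip 150 and 100 mg/kg, 4 and 1 days before inoculation) with uranyl nitrate 5 mg/kg ip 3 days before, for renal impairment. Thigh infection with ATCC 27853 at 10⁶ CFU/ml, 0.1 ml per thigh. Single sc doses 2 h later. Intracardiac blood from 6–12 mice per time point, eight time points over 4 h. Serum assayed by HPLC (linear 0.5–40 μg/ml). One-compartment first-order fit.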
# [3] = Cmax in healthy human at 500 mg administered as as 4 hr infusion; format: ADME, organism-based; design: dose 500 mg; settings: in vivo, iv
# [4] = fT>MIC in neutropenic mouse infected with Pseudomonas aeruginosa isolate 993 at 500 mg administered as 4 hr infusion; format: functional
# Summary of the method: (§3)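 Mouse fT>MIC was modelled with first-order one-compartment serum PK and 25.2% binding. Mice were neutropenic (cyclophosphamide) with uranyl nitrate renal impairment. Subcutaneous doses were 5.5, 2.25, 4.5, 4.5, 4.5, 4.5, 0.75, 0.375 mg/kg at 0, 0.5, 1.5, 2.5, 3.5, 4.5, 6, 7.5 h per 8-h interval over 24 h.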
# [5] = fT>MIC in human infected with Pseudomonas aeruginosa isolate 1005 at 500 mg administered as 1 hr infusion; format: functional
# Pseudomonas aeruginosa [6] = assay: Antibacterial activity against Pseudomonas aeruginosa isolate 931 at 4 ug/ml after 24 hrs; format: functional, organism-based
# Pseudomonas aeruginosa [7] = assay: Antibacterial activity against Pseudomonas aeruginosa isolate 988 by microdilution method; format: functional
# [8] = fT>MIC in human infected with Pseudomonas aeruginosa isolate 1055 at 500 mg administered as 1 hr infusion; format: functional
# [9] = fT>MIC in human infected with Pseudomonas aeruginosa isolate 1062 at 500 mg administered as 1 hr infusion; format: functional
# Pseudomonas aeruginosa [10] = assay: Antibacterial activity against Pseudomonas aeruginosa isolate 944 by fractionation study; format: functional
# [11] = Cmax in healthy human at 500 mg administered as 1 hr infusion; format: ADME, organism-based; design: dose 500 mg; settings: in vivo, iv
# [12] = Half-life in Pseudomonas aeruginosa ATCC 27853 infected neutropenic ICR mouse at 50 mg/kg, sc administered as single dose 2 hrs postinfection; format: ADME, organism-based; design: dose 50 mg/kg, route subcutaneous; settings: in vivo; summary of the method: as §2
# [13] = fT>MIC in human infected with Pseudomonas aeruginosa isolate 936 at 500 mg administered as 4 hr infusion; format: functional
# [14] = Clearance in Pseudomonas aeruginosa ATCC 27853 infected neutropenic ICR mouse at 150 mg/kg, sc administered as single dose 2 hrs postinfection; format: ADME, organism-based; design: dose 150 mg/kg, route subcutaneous; settings: in vivo; summary of the method: as §2
# [15] = fT>MIC in human infected with Pseudomonas aeruginosa isolate 1082 at 500 mg administered as 1 hr infusion; format: functional
# [16] = fT>MIC in human infected with Pseudomonas aeruginosa isolate 935 at 500 mg administered as 4 hr infusion; format: functional
# [17] = fT>MIC in human infected with Pseudomonas aeruginosa isolate 993 at 500 mg administered as 4 hr infusion; format: functional
# [18] = Clearance in Pseudomonas aeruginosa ATCC 27853 infected neutropenic ICR mouse at 10 mg/kg, sc administered as single dose 2 hrs postinfection; format: ADME, organism-based; design: dose 10 mg/kg, route subcutaneous; settings: in vivo; summary of the method: as §2
# Pseudomonas aeruginosa [19] = assay: Antibacterial activity against Pseudomonas aeruginosa isolate 1058 by microdilution method; format: functional
# [20] = fT>MIC in human infected with Pseudomonas aeruginosa isolate 988 at 500 mg administered as 1 hr infusion; format: functional
# [21] = fT>MIC in human infected with Pseudomonas aeruginosa isolate 1006 at 500 mg administered as 1 hr infusion; format: functional
# [22] = fT>MIC in human infected with Pseudomonas aeruginosa isolate 927 at 500 mg administered as 1 hr infusion; format: functional
# [23] = fT>MIC in neutropenic mouse infected with Pseudomonas aeruginosa isolate 896 at 500 mg administered as 4 hr infusion; format: functional; summary of the method: as §3
# [24] = fT>MIC in human infected with Pseudomonas aeruginosa isolate 993 at 500 mg administered as 1 hr infusion; format: functional
# [25] = fT>MIC in neutropenic mouse thigh infection model at 4 to 8 ug/ml after 24 hrs; format: functional
# Summary of the method: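 Free-drug time above MIC simulated from one-compartment mouse serum PK (25.2% protein binding). The mice were cyclophosphamide-neutropenic and uranyl nitrate-renally impaired. Regimen was subcutaneous 10, 15, 2.5, 1.25, 0.5, 0.25 mg/kg at 0, 0.5, 2.5, 4, 5.5, 7 h, repeated every 8 h over 24 h.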
# [26] = fT>MIC in human infected with Pseudomonas aeruginosa isolate 968 at 500 mg administered as 4 hr infusion; format: functional
# Pseudomonas aeruginosa [27] = assay: Antibacterial activity against Pseudomonas aeruginosa isolate 944 by microdilution method; format: functional; summary of the method: as §1
# [28] = fT>MIC in human infected with Pseudomonas aeruginosa isolate 896 at 500 mg administered as 1 hr infusion; format: functional
structure (smiles),measurement,setting,value
C[C@@H](O)[C@H]1C(=O)N2C(C(=O)O)=C(S[C@@H]3CN[C@H](CNS(N)(=O)=O)C3)[C@H](C)[C@H]12 [DORIPENEM],MIC,Pseudomonas aeruginosa [1],1 µg/mL
same,half-life,[2],26.4 min
same,Cmax,[3],7790 ng/mL
same,fT>MIC,[4],100%
same,fT>MIC,[5],55%
same,Activity,Pseudomonas aeruginosa [6],inactive
same,MIC,Pseudomonas aeruginosa [7],8 µg/mL
same,fT>MIC,[8],72.5%
same,fT>MIC,[9],72.5%
same,MIC,Pseudomonas aeruginosa [10],3 µg/mL
same,Cmax,[11],21800 ng/mL
same,half-life,[12],20.4 min
same,fT>MIC,[13],0%
same,CL/F,[14],14.2 mL/min/kg
same,fT>MIC,[15],55%
same,fT>MIC,[16],80%
same,fT>MIC,[17],100%
same,CL/F,[18],11.2 mL/min/kg
same,MIC,Pseudomonas aeruginosa [19],2 µg/mL
same,fT>MIC,[20],17.5%
same,fT>MIC,[21],17.5%
same,fT>MIC,[22],7.5%
same,fT>MIC,[23],0%
same,fT>MIC,[24],100%
same,fT>MIC,[25],20%
same,fT>MIC,[26],0%
same,MIC,Pseudomonas aeruginosa [27],4 µg/mL
same,fT>MIC,[28],17.5%
